# Laboratory results from ChEMBL document CHEMBL1149103, “Anticonvulsant activity of phenylmethylenehydantoins: a structure-activity relationship study” (2004).
# Organism: Mus musculus
# Experiment: Anticonvulsant activity expressed as log(1/EDMES(2.5)) in MES assay on mice that responded a score of 2.5
# Type: functional
# How it was run: (§1)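 Male Swiss albino mice ([…]), pre-screened by passing a 5 min rotorod test. Compound in DMSO given ip, starting at 100 mg/kg, later doses raised or lowered to complete the dose-activity profile. After 30 min, 45 mA ([…]) for 0.2 s via auricular electrodes. Seizure scored 1 (no protection) to 4 (full), averaged over 5-6 mice per dose. Effective dose taken as the dose giving a score of 2.5; log value used for QSAR.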
row,Compound,Log 1/EDMES(2.5)
1,O=C1NC(=O)/C(=C/c2ccc(-c3ccccc3)cc2)N1,-2.3
2,CC(C)c1ccc(/C=C2\NC(=O)NC2=O)cc1,-1.9
3,O=C1NC(=O)/C(=C/c2ccc(C(F)(F)F)cc2)N1,-1.81
4,O=C1NC(=O)/C(=C/c2ccc(F)cc2)N1,-2.3
5,O=C1NC(=O)/C(=C/c2cccc([N+](=O)[O-])c2)N1,-2.3
6,COc1ccc(/C=C2\NC(=O)NC2=O)cc1,-2.3
7,O=C1NC(=O)/C(=C/c2ccc(F)c(F)c2)N1,-2.08
8,Cc1ccc(/C=C2\NC(=O)NC2=O)c(C)c1,-1.59
9,O=C1NC(=O)/C(=C/C2CCCCC2)N1,-2.19
10,O=C1NC(=O)/C(=C/c2ccccc2Cl)N1,-2.3
11,O=C1NC(=O)/C(=C/c2cccc(F)c2)N1,-2.24
12,Cc1cc(C)c(/C=C2\NC(=O)NC2=O)cc1C,-2.3
13,O=C1NC(=O)/C(=C/c2ccc(Cl)cc2)N1,-2.3
14,CN(C)c1ccc(/C=C2\NC(=O)NC2=O)cc1,-2.3
15,CCN(CC)c1ccc(/C=C2\NC(=O)NC2=O)cc1,-2.3
16,CCc1ccc(/C=C2\NC(=O)NC2=O)cc1,-1.87
17,O=C1NC(=O)/C(=C/c2cccc(C(F)(F)F)c2)N1,-2.06
18,Cc1cccc(/C=C2\NC(=O)NC2=O)c1,-1.87
19,O=C1NC(=O)/C(=C/c2ccccc2F)N1,-2.3
20,CCCCc1ccc(/C=C2\NC(=O)NC2=O)cc1,-2.08
21,Cc1cc(C)c(/C=C2/NC(=O)NC2=O)c(C)c1,-1.45
22,O=C1NC(=O)/C(=C/c2ccccc2)N1,-2.1
23,O=C1NC(=O)/C(=C/c2cccc(O)c2)N1,-2.3
24,O=C1NC(=O)/C(=C/c2ccc3[nH]c4ccccc4c3c2)N1,-2.3
25,O=C1NC(=O)/C(=C/c2ccccc2Br)N1,-2.3
26,O=C1NC(=O)/C(=C/c2ccc(OCc3ccccc3)cc2)N1,-2.2
27,CCOc1ccccc1/C=C1\NC(=O)NC1=O,-2.3
28,O=C1NC(=O)/C(=C/c2cccc(Cl)c2)N1,-1.91

row,Compound,Log 1/EDMES(2.5)
1,O=C1NC(=O)/C(=C/c2cccc3ccccc23)N1,-2.3
2,O=C1NC(=O)/C(=C/c2ccc([N+](=O)[O-])cc2)N1,-2.3
3,COc1ccc(/C=C2\NC(=O)NC2=O)c(OC)c1,-2.24
4,O=C1NC(=O)/C(=C/c2cccc(Br)c2)N1,-1.95
5,CCCCOc1ccc(/C=C2\NC(=O)NC2=O)cc1,-2.3
6,O=C1NC(=O)/C(=C\c2c(Cl)cccc2Cl)N1,-1.86
7,O=C1NC(=O)/C(=C/c2ccc3ccccc3c2)N1,-2.3
8,O=C1NC(=O)/C(=C/c2ccccc2O)N1,-2.3
9,Cc1ccc(/C=C2\NC(=O)NC2=O)cc1,-2.3
10,O=C1NC(=O)/C(=C/c2cccc(Oc3ccccc3)c2)N1,-2.3
11,O=C1NC(=O)/C(=C/c2c[nH]c3ccccc23)N1,-2.3
12,CC(C)(C)c1ccc(/C=C2\NC(=O)NC2=O)cc1,-2.3
13,O=C1NC(=O)/C(=C/c2ccco2)N1,-2.22
14,CCOc1ccc(/C=C2\NC(=O)NC2=O)cc1,-2.03
15,O=C1NC(=O)/C(=C/c2ccccn2)N1,-2.15
16,N#Cc1ccc(/C=C2\NC(=O)NC2=O)cc1,-2.3
17,COc1cccc(/C=C2\NC(=O)NC2=O)c1,-2.3
18,O=C1NC(=O)/C(=C/c2ccc(O)cc2)N1 [4-HYDROXYPHENYLMETHYLENE HYDANTOIN],-2.3
19,CCCOc1ccc(/C=C2\NC(=O)NC2=O)cc1,-1.89
20,O=C1NC(=O)/C(=C/c2ccccc2OCc2ccccc2)N1,-2.3
21,O=C1NC(=O)C(c2ccccc2)(c2ccccc2)N1 [PHENYTOIN],-1.48
22,O=C1NC(=O)/C(=C/c2ccccc2C(F)(F)F)N1,-2.3
23,O=C1NC(=O)/C(=C/c2ccc(Cl)cc2Cl)N1,-2.3
24,Cc1ccccc1/C=C1\NC(=O)NC1=O,-1.77
25,O=C1NC(=O)/C(=C/c2ccc(Br)cc2)N1,-2.3
26,O=C1NC(=O)/C(=C/c2cccs2)N1,-2.3
27,COc1ccccc1/C=C1\NC(=O)NC1=O,-1.92

# Organism: Mus musculus
# Experiment: Anticonvulsant activity measured as effective dose required to produce a response score of 2.5 in MES assay on mice
# Type: functional
# How it was run: as §1
row,Compound,EDMES(2.5)
1,O=C1NC(=O)/C(=C/c2ccc(-c3ccccc3)cc2)N1,>200 mg/kg
2,CC(C)c1ccc(/C=C2\NC(=O)NC2=O)cc1,80 mg/kg
3,O=C1NC(=O)/C(=C/c2ccc(C(F)(F)F)cc2)N1,64 mg/kg
4,O=C1NC(=O)/C(=C/c2ccc(F)cc2)N1,>200 mg/kg
5,O=C1NC(=O)/C(=C/c2cccc([N+](=O)[O-])c2)N1,>200 mg/kg
6,COc1ccc(/C=C2\NC(=O)NC2=O)cc1,>200 mg/kg
7,O=C1NC(=O)/C(=C/c2ccc(F)c(F)c2)N1,121 mg/kg
8,Cc1ccc(/C=C2\NC(=O)NC2=O)c(C)c1,39 mg/kg
9,O=C1NC(=O)/C(=C/C2CCCCC2)N1,156 mg/kg
10,O=C1NC(=O)/C(=C/c2ccccc2Cl)N1,198 mg/kg
11,O=C1NC(=O)/C(=C/c2cccc(F)c2)N1,172 mg/kg
12,Cc1cc(C)c(/C=C2\NC(=O)NC2=O)cc1C,>200 mg/kg
13,O=C1NC(=O)/C(=C/c2ccc(Cl)cc2)N1,>200 mg/kg
14,CN(C)c1ccc(/C=C2\NC(=O)NC2=O)cc1,>200 mg/kg
15,CCN(CC)c1ccc(/C=C2\NC(=O)NC2=O)cc1,>200 mg/kg
16,CCc1ccc(/C=C2\NC(=O)NC2=O)cc1,74 mg/kg
17,O=C1NC(=O)/C(=C/c2cccc(C(F)(F)F)c2)N1,115 mg/kg
18,Cc1cccc(/C=C2\NC(=O)NC2=O)c1,74 mg/kg
19,O=C1NC(=O)/C(=C/c2ccccc2F)N1,>200 mg/kg
20,CCCCc1ccc(/C=C2\NC(=O)NC2=O)cc1,121 mg/kg
21,Cc1cc(C)c(/C=C2/NC(=O)NC2=O)c(C)c1,28 mg/kg
22,O=C1NC(=O)/C(=C/c2ccccc2)N1,125 mg/kg
23,O=C1NC(=O)/C(=C/c2cccc(O)c2)N1,>200 mg/kg
24,O=C1NC(=O)/C(=C/c2ccc3[nH]c4ccccc4c3c2)N1,>200 mg/kg
25,O=C1NC(=O)/C(=C/c2ccccc2Br)N1,>200 mg/kg
26,O=C1NC(=O)/C(=C/c2ccc(OCc3ccccc3)cc2)N1,157 mg/kg
27,CCOc1ccccc1/C=C1\NC(=O)NC1=O,>200 mg/kg
28,O=C1NC(=O)/C(=C/c2cccc(Cl)c2)N1,82 mg/kg

row,Compound,EDMES(2.5)
1,O=C1NC(=O)/C(=C/c2cccc3ccccc23)N1,>200 mg/kg
2,O=C1NC(=O)/C(=C/c2ccc([N+](=O)[O-])cc2)N1,>200 mg/kg
3,COc1ccc(/C=C2\NC(=O)NC2=O)c(OC)c1,175 mg/kg
4,O=C1NC(=O)/C(=C/c2cccc(Br)c2)N1,89 mg/kg
5,CCCCOc1ccc(/C=C2\NC(=O)NC2=O)cc1,>200 mg/kg
6,O=C1NC(=O)/C(=C\c2c(Cl)cccc2Cl)N1,72 mg/kg
7,O=C1NC(=O)/C(=C/c2ccc3ccccc3c2)N1,>200 mg/kg
8,O=C1NC(=O)/C(=C/c2ccccc2O)N1,>200 mg/kg
9,Cc1ccc(/C=C2\NC(=O)NC2=O)cc1,>200 mg/kg
10,O=C1NC(=O)/C(=C/c2cccc(Oc3ccccc3)c2)N1,>200 mg/kg
11,O=C1NC(=O)/C(=C/c2c[nH]c3ccccc23)N1,>200 mg/kg
12,CC(C)(C)c1ccc(/C=C2\NC(=O)NC2=O)cc1,>200 mg/kg
13,O=C1NC(=O)/C(=C/c2ccco2)N1,167 mg/kg
14,CCOc1ccc(/C=C2\NC(=O)NC2=O)cc1,107 mg/kg
15,O=C1NC(=O)/C(=C/c2ccccn2)N1,141 mg/kg
16,N#Cc1ccc(/C=C2\NC(=O)NC2=O)cc1,>200 mg/kg
17,COc1cccc(/C=C2\NC(=O)NC2=O)c1,>200 mg/kg
18,O=C1NC(=O)/C(=C/c2ccc(O)cc2)N1 [4-HYDROXYPHENYLMETHYLENE HYDANTOIN],>200 mg/kg
19,CCCOc1ccc(/C=C2\NC(=O)NC2=O)cc1,77 mg/kg
20,O=C1NC(=O)/C(=C/c2ccccc2OCc2ccccc2)N1,>200 mg/kg
21,O=C1NC(=O)C(c2ccccc2)(c2ccccc2)N1 [PHENYTOIN],30 mg/kg
22,O=C1NC(=O)/C(=C/c2ccccc2C(F)(F)F)N1,>200 mg/kg
23,O=C1NC(=O)/C(=C/c2ccc(Cl)cc2Cl)N1,>200 mg/kg
24,Cc1ccccc1/C=C1\NC(=O)NC1=O,59 mg/kg
25,O=C1NC(=O)/C(=C/c2ccc(Br)cc2)N1,>200 mg/kg
26,O=C1NC(=O)/C(=C/c2cccs2)N1,>200 mg/kg
27,COc1ccccc1/C=C1\NC(=O)NC1=O,84 mg/kg
